For series [1], the system named is Mus musculus. Description: In vivo inhibition of LPS-stimulated TNF-alpha in mouse at 100 mg/kg peroral dose; NS = Not significant. The class given is functional, organism-based. The arrangement: dose 100 mg/kg. A digest of the protocol: (§1)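 Female Balb/c mice (~20 g) received compound or vehicle orally in cremophor about 30 min before an i.v. challenge of E. coli 0111:B4 LPS (1.0 μg/mouse) plus D-gal (50 mg/kg) in pyrogen-free saline. One hour after challenge, the mice were bled by cardiac puncture. Serum TNF-α was measured by ELISA in duplicate, and compound levels by HPLC.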

A short description of series [2]: Plasma level of compound was measured after 90 min post dose in mouse. The following applies: read-out: Plasma level. The class given is ADME, organism-based. A digest of the protocol: as §1
Series [3] is described as follows: Plasma level of compound was measured after 90 min post dose in mouse. The following applies: read-out: Plasma level. The class given is ADME, organism-based. The method, boiled down:
as §1

The test system of series [4] is Mus musculus. Briefly: In vivo inhibition of LPS-stimulated TNF-alpha in mouse at 100 mg/kg peroral dose. The class given is functional. The following applies: route oral. A digest of the protocol: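 Female Balb/c mice (~20 g) dosed orally in cremophor ~30 min before iv LPS (E. coli 0111:B4, 1.0 μg/mouse) plus D-gal (50 mg/kg) in pyrogen-free saline. Blood taken by cardiac puncture 1 h after challenge; serum TNF-α by ELISA in duplicate; serum compound levels by HPLC.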

The target in another series is MAP kinase p38 (Homo sapiens, UniProt O15264+Q15759+Q16539+P53778). Description: Binding affinity against human Mitogen-activated protein kinase p38. The class given is protein assay. A digest of the protocol:
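Inhibitor at two concentrations (typically 1 and 0.1 μM, verified by HPLC); 60 min room temperature; excitation 332 nm, emission 420 nm. Duplicates; all points fit to equilibrium binding equation for Kd.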

Series [5] in a line: Bioavailability was measured after oral dosing at 10 mg/kg in male cynomolgus monkey (100% PEG400). As to conditions: in vivo, read-out: Bioavailabiility. The class given is ADME, organism-based, Macaca fascicularis.
Series [6] in a line: Maximum plasma conc. was measured after oral dosing at 10 mg/kg in female BALB/c mice(100% PEG400). The class given is ADME, organism-based. The arrangement: dose 10 mg/kg, route oral. As to conditions: mouse.
Series [7] in a line: Maximum time (Tmax) was measured after oral dosing at 10 mg/kg in female BALB/c mice(100% PEG400). The class given is ADME, organism-based. The arrangement: dose 10 mg/kg, route oral. As to conditions: mouse, in vivo.
Series [8] is described as follows: Maximum conc. (Cmax) was measured after oral dosing at 10 mg/kg in male cynomolgus monkey (100% PEG400). Format: ADME, organism-based, Macaca fascicularis. The following applies: in vivo. The arrangement: dose 10 mg/kg, route oral.
Series [9] is described as follows: Maximum time (Tmax) was measured after oral dosing at 10 mg/kg in male cynomolgus monkey (100% PEG400). As to conditions: in vivo. The arrangement: dose 10 mg/kg, route oral. The class given is ADME, organism-based, Macaca fascicularis.
Series [10] in a line: Vss was measured after intravenous dosing at 1 mg/kg in female BALB/c mice(70% PEG400). Format: ADME, organism-based. The arrangement: dose 1 mg/kg, route intravenous. As to conditions: mouse, in vivo, read-out: Vss.
A short description of series [11]: Half-life was measured after intravenous dosing at 1 mg/kg in male cynomolgus monkey (70% PEG400). The class given is ADME, organism-based, Macaca fascicularis. The following applies: in vivo. Further details: dose 1 mg/kg, route intravenous.
The nature of series [12]: Selectivity against Protein kinase C alpha, Protein kinase C beta, Protein kinase C gamma.
Series [13] has as its target Receptor tyrosine-protein kinase erbB-2 (Homo sapiens, UniProt P04626). Description: Selectivity against HER2 kinase.
A short description of series [14]: Half life was measured after intravenous dosing at 1 mg/kg in female BALB/c mice(70% PEG400). Format: ADME, organism-based. Further details: dose 1 mg/kg, route intravenous. As to conditions: mouse, in vivo.
A short description of series [15]: Vss was measured after intravenous dosing at 1 mg/kg in male cynomolgus monkey (70% PEG400). The class given is ADME, organism-based, Macaca fascicularis. Further details: dose 1 mg/kg, route intravenous. The following applies: in vivo, read-out: Vss.
Series [16] is described as follows: Plasma clearance was measured after intravenous dosing at 1 mg/kg in male cynomolgus monkey (70% PEG400). The class given is ADME, organism-based, Macaca fascicularis. Further details: dose 1 mg/kg, route intravenous.
In series [17] the target is cAMP-dependent protein kinase (PKA) (Homo sapiens, UniProt P22694+P17612+P22612). Description: Selectivity against Protein kinase A (PKA). Format: protein assay.
A short description of series [18]: Bioavailability was measured after oral dosing at 10 mg/kg in female BALB/c mice(100% PEG400). Format: ADME, organism-based. As to conditions: mouse, in vivo, read-out: Bioavailabiility.
A short description of series [19]: Plasma clearance (CL) was measured after intravenous dosing at 1 mg/kg in female BALB/c mice(70% PEG400). Format: ADME, organism-based. Further details: dose 1 mg/kg, route intravenous. As to conditions: mouse.

5 compounds from ChEMBL document CHEMBL1135498, “Pyrazole urea-based inhibitors of p38 MAP kinase: from lead compound to clinical candidate” (J Med Chem, 2002) can be followed below.

Activity calls are given as the source filed them. The calls are words filed in the database; no cut-off is given here.

Sequence of Receptor tyrosine-protein kinase erbB-2 (P04626 whole entry): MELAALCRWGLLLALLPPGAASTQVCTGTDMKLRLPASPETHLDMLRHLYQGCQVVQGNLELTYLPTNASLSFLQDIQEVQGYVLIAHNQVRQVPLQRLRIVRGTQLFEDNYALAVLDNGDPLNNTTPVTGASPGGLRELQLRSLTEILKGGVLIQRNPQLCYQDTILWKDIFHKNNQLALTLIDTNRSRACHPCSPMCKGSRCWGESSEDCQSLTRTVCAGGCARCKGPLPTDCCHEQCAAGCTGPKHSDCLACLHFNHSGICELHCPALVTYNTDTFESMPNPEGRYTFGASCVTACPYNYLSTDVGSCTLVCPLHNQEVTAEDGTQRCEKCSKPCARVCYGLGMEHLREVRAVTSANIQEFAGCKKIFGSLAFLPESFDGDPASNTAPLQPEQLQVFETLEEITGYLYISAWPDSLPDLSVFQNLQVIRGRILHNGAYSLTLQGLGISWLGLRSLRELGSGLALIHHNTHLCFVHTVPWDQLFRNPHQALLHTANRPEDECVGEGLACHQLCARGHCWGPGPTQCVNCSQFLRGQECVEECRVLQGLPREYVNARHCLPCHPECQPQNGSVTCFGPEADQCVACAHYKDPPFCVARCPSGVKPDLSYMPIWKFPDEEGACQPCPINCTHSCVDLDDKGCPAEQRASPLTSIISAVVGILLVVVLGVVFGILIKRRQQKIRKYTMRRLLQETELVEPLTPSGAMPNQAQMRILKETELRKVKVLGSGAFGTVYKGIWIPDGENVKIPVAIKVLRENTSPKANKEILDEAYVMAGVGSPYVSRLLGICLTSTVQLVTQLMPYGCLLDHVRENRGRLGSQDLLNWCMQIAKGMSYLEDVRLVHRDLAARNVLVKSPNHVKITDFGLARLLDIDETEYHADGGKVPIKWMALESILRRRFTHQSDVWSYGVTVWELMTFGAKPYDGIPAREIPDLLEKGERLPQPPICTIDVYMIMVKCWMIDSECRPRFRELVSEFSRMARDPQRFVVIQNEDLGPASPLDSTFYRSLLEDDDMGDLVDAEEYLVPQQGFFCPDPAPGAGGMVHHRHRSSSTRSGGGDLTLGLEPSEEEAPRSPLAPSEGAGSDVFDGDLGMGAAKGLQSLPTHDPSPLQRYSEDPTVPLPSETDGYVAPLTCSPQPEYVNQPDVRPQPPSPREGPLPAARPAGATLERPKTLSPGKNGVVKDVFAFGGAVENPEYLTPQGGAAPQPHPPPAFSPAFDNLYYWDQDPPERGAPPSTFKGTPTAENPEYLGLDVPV

Consider `CC(C)(C)c1cc(NC(=O)Nc2ccccc2)n(-c2ccccc2)n1`, for which, in the series with Mus musculus [1], the NS entry is “inactive”. The concentration at 1.5 h in series [2] was found to be 100 ng/mL.
Usually inhibition in vivo stands for the share of the control response that was lost under treatment. As to `Cc1ccc(-n2nc(C(C)(C)C)cc2NC(=O)Nc2ccccc2)cc1`, in [3], the concentration at 1.5 h came out at 11000 ng/mL. The compound further gave an inhibition in vivo at 100 mg/kg in the series on Mus musculus [4] of 67%.
Broadly, the Kd is a measure of binding affinity in units of concentration. At MAP kinase p38, `Cc1ccc(-n2nc(C(C)(C)C)cc2NC(=O)Nc2cccc3ccccc23)cc1` returned a Kd of 0.001 µM.
In the series with Mus musculus [4], `Cc1ccc(-n2nc(C(C)(C)C)cc2NC(=O)Nc2ccccc2F)cc1` showed an inhibition in vivo at 100 mg/kg of 90%. In addition, in series [2], the concentration at 1.5 h worked out at 51000 ng/mL.
For orientation: Cmax means the maximum level reached in the sampled fluid or tissue. For orientation: Tmax means the time from dosing to the highest level. One may read the half-life as how long it takes for the measured level to halve. The term IC50 denotes the concentration needed to halve the response being measured. Broadly, the clearance is a measure of how efficiently the substance is removed, as volume per time. Consider `Cc1ccc(-n2nc(C(C)(C)C)cc2NC(=O)Nc2ccc(OCCN3CCOCC3)c3ccccc23)cc1` [DORAMAPIMOD], for which the bioavailability in series [5] stood at 80%; in [18], 23%. Also, the Cmax in series [6] came to 27000 ng/mL; in series [8] it was 1700 ng/mL. The Tmax in [7] was found to be 1 h; in series [9], 3 h. For the same compound, the Vd in [10] turned out to be 0.07 L/kg; in series [15], 1.9 L/kg. Further, the half-life is 1.6 h in series [11] and 2.6 h in series [14]. Also, the IC50 in [12], in [13] and in [17] was greater than 20 µM in each case. The clearance in series [16] stood at 14.4 mL/min/kg; in [19], 0.33 mL/min/kg.
